The target in test [1] is Type-1 angiotensin II receptor (Oryctolagus cuniculus) (UniProt P34976). As to the kind of experiment: Binding affinity towards Angiotensin receptor from rabbit aorta.
Test [2] has as its target Type-1 angiotensin II receptor (Rattus norvegicus) (UniProt P25095). Put plainly: The compound was tested for inhibition of angiotensin II receptor induced pressor response in rat after intravenous administration.
Test [3] has as its system Rattus norvegicus. As to the kind of experiment: Percentage peak pressor response in rat after peroral administration at a dose of 0.1 mg/kg of the compound. Format: functional. As to conditions: route oral. The method, boiled down:
(§1)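 Conscious male Sprague-Dawley rats (300–400 g) fitted with arterial and venous catheters. Compound given orally as a suspension in 1 N NaOH–0.5% methocel (10:90). Pressor response to AII (0.1 μg/kg iv) measured before and after dosing. Peak inhibition of the AII response is expressed as a percentage at each dose.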

In test [4] the test system is Rattus norvegicus. As to the kind of experiment: Percentage peak pressor response in rat after intravenous administration at a dose of 0.3 mg/kg of the compound. Type of test: functional. The method, boiled down: (§2)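 Male Sprague-Dawley rats (300–400 g), conscious, with arterial (blood pressure) and venous (dosing) catheters. Pressor responses to AII 0.1 μg/kg iv recorded before and after iv compound. Vehicle: saturated NaHCO3 15%, saline 35%, water 50%.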

For test [5], the system named is Rattus norvegicus. As to the kind of experiment: Percentage peak pressor response in rat after peroral administration at a dose of 0.3 mg/kg of the compound. Type of test: functional. Particulars: route oral. Put shortly:
as §1

Test [6] deals with Rattus norvegicus. Put plainly: Percentage peak pressor response in rat after peroral administration at a dose of 0.03 mg/kg of the compound. Type of test: functional. As to conditions: route oral. The method, boiled down: as §1
The subject of test [7] is Rattus norvegicus. As to the kind of experiment: Percentage peak pressor response in rat after intravenous administration at a dose of 0.03 mg/kg of the compound. Format: functional. Put shortly: as §2
Test [8] deals with Rattus norvegicus. As to the kind of experiment: Percentage peak pressor response in rat after intravenous administration at a dose of 0.1 mg/kg of the compound. Type of test: functional. Put shortly: as §2

From ChEMBL document CHEMBL1125216, “Potent, orally active imidazo[4,5-b]pyridine-based angiotensin II receptor antagonists” (J Med Chem, 1991) come the findings set out here.

Structures are written as SMILES.

Type-1 angiotensin II receptor (Oryctolagus cuniculus), sequence (P34976 whole entry, looked up): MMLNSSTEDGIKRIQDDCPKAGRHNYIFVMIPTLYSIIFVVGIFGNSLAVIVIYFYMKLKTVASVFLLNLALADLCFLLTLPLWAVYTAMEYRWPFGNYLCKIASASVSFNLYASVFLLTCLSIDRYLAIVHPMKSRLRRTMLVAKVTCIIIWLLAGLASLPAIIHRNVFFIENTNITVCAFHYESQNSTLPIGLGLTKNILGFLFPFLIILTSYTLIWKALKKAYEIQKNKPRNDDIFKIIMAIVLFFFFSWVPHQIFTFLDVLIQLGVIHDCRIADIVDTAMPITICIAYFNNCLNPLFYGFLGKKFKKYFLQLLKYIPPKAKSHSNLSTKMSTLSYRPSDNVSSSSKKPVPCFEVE
Type-1 angiotensin II receptor (Rattus norvegicus), sequence (P25095 whole entry, looked up): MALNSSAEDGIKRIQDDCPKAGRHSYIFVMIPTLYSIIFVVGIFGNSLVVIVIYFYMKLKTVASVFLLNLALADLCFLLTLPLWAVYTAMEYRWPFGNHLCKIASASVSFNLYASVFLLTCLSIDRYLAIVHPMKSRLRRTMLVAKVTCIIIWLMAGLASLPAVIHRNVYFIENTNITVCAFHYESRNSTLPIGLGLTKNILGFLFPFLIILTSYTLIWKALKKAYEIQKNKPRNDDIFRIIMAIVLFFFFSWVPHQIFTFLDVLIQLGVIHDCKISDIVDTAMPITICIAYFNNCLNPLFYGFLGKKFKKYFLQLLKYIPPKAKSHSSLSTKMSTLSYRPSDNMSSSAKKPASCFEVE

Take `CCCc1nc2c(C)ccnc2n1Cc1ccc(-c2ccccc2-c2nn[nH]n2)cc1`: the half-maximal inhibitory concentration (IC50) (commonly the midpoint of a concentration-inhibition curve) in test [1] stood at 1 nM.

With `CCCc1nc2ccc(C)nc2n1Cc1ccc(-c2ccccc2-c2nn[nH]n2)cc1`, the IC50 in test [1] is 2 nM. Further, the 50% effect level in test [2] (ED50) was put at a dose of 1 mg/kg.

In turn, `CCCCc1nc2c(C)cc(C)nc2n1Cc1ccc(-c2ccccc2-c2nn[nH]n2)cc1` registered an IC50 in test [1] of 0.5 nM. Further, in test [2], the median effective dose (ED50) – broadly, the dose at which the effect has come halfway, by size or by number of responders – turned out to be 0.45 mg/kg.

For `CCc1nc2c(C)cc(C)nc2n1Cc1ccc(-c2ccccc2-c2nn[nH]n2)cc1` [L-158809], the Peak inhibition in the test with Rattus norvegicus [3] came to 75%; in the test with Rattus norvegicus [4], 99%; in the test with Rattus norvegicus [5] it was 92%; in the test on Rattus norvegicus [6], 52%; with Rattus norvegicus [7], 36%; in the test with Rattus norvegicus [8] it was 85%.

In test [1], `CCCCC1=NC(Cl)C(C(=O)O)N1Cc1ccc(-c2ccccc2-c2nn[nH]n2)cc1` (stereo not given) came in with a concentration for half-maximal inhibition (IC50) of 6 nM.

`CCCc1nc2c(C)cc(C)nc2n1Cc1ccc(-c2ccccc2-c2nn[nH]n2)cc1` yielded an IC50 in test [1] of 0.3 nM. The same compound displayed an ED50 in test [2] of 0.087 mg/kg.

`CCCc1nc2cccnc2n1Cc1ccc(-c2ccccc2-c2nn[nH]n2)cc1` displayed an IC50 in test [1] of 8 nM.
